Assay [1] concerns E. coli YcaO. Particulars: absence of substrate, ref [30]; cited from earlier work.
For assay [2], the system named is LynD. Briefly: 31P NMR of ATP turnover by LynD. It is filed as biochemical, Lyngbya sp. PCC 8106. Particulars: with and without PatE′.
For assay [3], the system named is TruD. Briefly: Heterocyclization reaction with TruD, LCMS. It is filed as biochemical. Particulars: ITACITFCAYDG core peptide, no leader, 16 h.
Assay [4] concerns LynD Fusion. Briefly: Heterocyclization reaction with LynD fusion, MS. The assay is classed as biochemical, Lyngbya sp. PCC 8106. Particulars: LynDfusion, ITACITFCAYDG core peptide, no leader, 2 h; LCMS. In a few lines: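 Enzyme is LynD carrying PatE leader residues 21-38 plus an 11-residue linker at its N-terminus, expressed in E. coli BL21 (DE3) with the His6-tag removed by TEV. Product is read by ESI/MALDI MS or LC-MS […].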

For the compound `Nc1ncnc2c1ncn2[C@@H]1O[C@H](COP(=O)(O)OP(=O)(O)OP(=O)(O)O)[C@@H](O)[C@H]1O` [ATP], the ATP hydrolysis products result in assay [1] is “hydrolyzed ATP to AMP and pyrophosphate”. Moreover, in assay [2], the “products of ATP turnover” value is “AMP (not ADP), pyrophosphate (PPi) and phosphate”.

For ITACITFCAYDG, the “heterocycles formed in leaderless test peptide” value was “only 1 heterocycle is formed” in assay [3] and “predominantly 2 heterocycles after just 2 h” in assay [4].

Values taken from PMC4512242 (Nature chemical biology, 2015).
